EC50, Activity and viability data for nine compounds are collected here from ChEMBL document CHEMBL4028879, “Structure-Activity Relationship Studies of Pyrimido[5,4-b]indoles as Selective Toll-Like Receptor 4 Ligands” (J Med Chem, 2017).

Activity calls are given as the source filed them. The rule behind the calls is not given here.

Data set [1] addresses T1, Toll-like receptor 4 (Homo sapiens, UniProt O00206). Nature of the data set: Agonist activity at human TLR4 expressed in HEK293 blue cells assessed as induction of NF-kappaB activation-mediated SEAP production after 20 to 24 hrs by colorimetric assay. In kind it is cell-based. In a few lines: (§1)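 HEK-Blue cells expressing human or mouse TLR4, 2.5 × 10⁴/well in DMEM with 10% FBS, pyruvate, glutamine and antibiotics. Graded doses from 20 mM DMSO stocks, final DMSO 0.05%. Supernatants harvested after 20–24 h; SEAP read by colorimetric substrate at 630 nm. EC50 taken as the concentration giving 50% of maximal activation. LPS 100 ng/mL served as positive control.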

Data set [2] addresses T2, Toll-like receptor 4 (Mus musculus, UniProt Q9QUK6).
T2 sequence (Q9QUK6 whole entry): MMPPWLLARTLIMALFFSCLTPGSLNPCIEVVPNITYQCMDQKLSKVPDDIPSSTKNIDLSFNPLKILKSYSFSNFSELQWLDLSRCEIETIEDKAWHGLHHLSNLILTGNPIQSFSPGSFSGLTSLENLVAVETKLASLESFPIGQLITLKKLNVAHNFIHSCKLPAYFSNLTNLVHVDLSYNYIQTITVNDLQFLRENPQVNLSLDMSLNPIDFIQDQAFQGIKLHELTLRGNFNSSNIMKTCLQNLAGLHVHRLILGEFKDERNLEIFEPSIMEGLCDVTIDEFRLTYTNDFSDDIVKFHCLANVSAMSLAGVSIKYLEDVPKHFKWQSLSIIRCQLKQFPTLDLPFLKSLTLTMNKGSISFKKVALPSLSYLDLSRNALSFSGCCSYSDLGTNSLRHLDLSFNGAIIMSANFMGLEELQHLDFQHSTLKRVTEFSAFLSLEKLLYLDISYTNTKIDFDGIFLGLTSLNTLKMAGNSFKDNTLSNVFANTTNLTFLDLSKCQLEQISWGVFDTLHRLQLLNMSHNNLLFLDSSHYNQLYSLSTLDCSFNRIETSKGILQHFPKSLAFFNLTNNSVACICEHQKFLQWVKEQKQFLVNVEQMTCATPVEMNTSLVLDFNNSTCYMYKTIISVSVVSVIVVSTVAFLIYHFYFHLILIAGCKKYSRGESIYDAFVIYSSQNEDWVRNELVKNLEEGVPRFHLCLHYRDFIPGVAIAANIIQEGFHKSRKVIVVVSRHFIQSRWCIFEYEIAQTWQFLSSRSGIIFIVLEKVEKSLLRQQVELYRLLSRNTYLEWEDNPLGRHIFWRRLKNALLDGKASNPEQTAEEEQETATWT
Nature of the data set: Agonist activity at mouse TLR4 expressed in HEK293 blue cells assessed as induction of NF-kappaB activation-mediated SEAP production after 20 to 24 hrs by colorimetric assay. In kind it is cell-based. In a few lines:
as §1

In data set [3] the target is T1, Toll-like receptor 4. In words: Agonist activity at human TLR4 expressed in HEK293 blue cells assessed as induction of NF-kappaB activation-mediated SEAP production by measuring AUC after 20 to 24 hrs by colorimetric assay relative to N-cyclohexyl-2-(5-methyl-4-oxo-3-phenyl-4,5-dihydro-3H-pyrimido[5,4-b]indol-2-ylthio)acetamide. In kind it is cell-based.
The target in data set [4] is T3, Toll-like receptor 4 (Mus musculus) (UniProt Q9QUK6).
T3 sequence (whole entry): T2 sequence (Q9QUK6 whole entry)
In words: Agonist activity at mouse TLR4 expressed in HEK293 blue cells assessed as induction of NF-kappaB activation-mediated SEAP production by measuring AUC after 20 to 24 hrs by colorimetric assay relative to N-cyclohexyl-2-(5-methyl-4-oxo-3-phenyl-4,5-dihydro-3H-pyrimido[5,4-b]indol-2-ylthio)acetamide. In kind it is cell-based.

The nature of data set [5]: Cytotoxicity against C57BL/6 mouse primary BMDC assessed as cell viability at 5 uM after 18 hrs by MTT assay relative to control. In kind it is cell-based. The following applies: primary BMDC (bone marrow-derived dendritic cells), read-out: Activity.
Data set [6] deals with T3, Toll-like receptor 4 (Mus musculus). Nature of the data set: Agonist activity at TLR4 in C57BL/6 mouse primary BMDC assessed as induction of IL-6 release at 5 uM after 18 hrs by ELISA relative to N-cyclohexyl-2-(5-methyl-4-oxo-3-phenyl-4,5-dihydro-3H-pyrimido[5,4-b]indol-2-ylthio)acetamide. In general terms: An ELISA detects its analyte on a solid surface through an enzyme-linked reagent.

The target in data set [7] is T1, Toll-like receptor 4. In words: Agonist activity at TLR4 in human PBMC assessed as induction of IL-8 release at 0.1 to 10 uM after 18 hrs by ELISA. In outline:
(§2)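 PBMC isolated from blood-bank buffy coats, 1 × 10⁶/mL, stimulated with graded compound doses for 18 h at 37°C, 5% CO₂. IL-6 and IL-8 in supernatants measured by ELISA. Data are mean ± SEM, representative of three independent experiments. Two-way ANOVA with Dunnett's post hoc test.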

For data set [8], the target named is T1, Toll-like receptor 4. In words: Agonist activity at TLR4 in human PBMC assessed as induction of IL-6 release at 0.1 to 10 uM after 18 hrs by ELISA. In a few lines:
as §2

The test system of a further data set is HepG2. In words: Cytotoxicity against human HepG2 cells assessed as reduction in cell viability at 5 uM after 18 hrs by MTT assay. The following applies: hepg2, 18 h. In kind it is cell-based. In outline:
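HepG2 cells, 1 × 10⁴/well, exposed overnight (18 h) to 5 μM compound. MTT 0.5 mg/mL then added for six or more hours, followed by lysis and absorbance reading. Mean ± SEM of representative data from three independent experiments.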
A general note: Tetrazolium assays rely on reduction of a dye to a coloured formazan, in cell work by metabolically active cells.

Data set [9] has as its target T3, Toll-like receptor 4 (Mus musculus). In words: Agonist activity at TLR4 in C57BL/6 mouse primary BMDC assessed as induction of CCL5 release at 0.1 to 10 uM after 18 hrs by ELISA. In outline: (§3)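 BMDC from C57BL/6 mice, 1 × 10⁵ cells/well in RPMI 1640 with 10% FBS and penicillin/streptomycin. Graded doses for 18 h at 37°C, 5% CO₂. IL-6 or CCL5 in supernatants measured by ELISA, detection limit 15 pg/mL. Positive control ultrapure LPS-EB 10 ng/mL. Significance by two-way ANOVA with Dunnett's post hoc test.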

Data set [10] shares this target. Nature of the data set: Agonist activity at TLR4 in C57BL/6 mouse BMDC assessed as induction of IL-6 release at 0.1 to 10 uM after 18 hrs by ELISA. In outline:
as §3

Data set [11] relates to Mus musculus. In words: Immunostimulatory activity in wild type C57BL/6 mouse assessed as induction of IL-6 levels in serum at 20 nmol, iv measured at 3 hrs post dose by Luminex beads assay. In kind it is functional, organism-based. In a few lines: (§4)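 Seven- to nine-week-old wild-type C57BL/6 mice (n = 6) injected iv with 20 nmol/animal in 0.1% DMSO in saline. Sera collected 3 h after injection; IL-6, IP-10 and KC quantified by Luminex bead assay, detection limit 2.56 pg/mL. Kruskal–Wallis test with Dunn's post hoc test.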

Data set [12] deals with Mus musculus. Nature of the data set: Immunostimulatory activity in wild type C57BL/6 mouse assessed as induction of keratinocyte chemo-attractant levels in serum at 20 nmol, iv measured at 3 hrs post dose by Luminex beads assay. In kind it is functional, organism-based. In outline:
as §4

Data set [13] deals with Mus musculus. In words: Immunostimulatory activity in wild type C57BL/6 mouse assessed as induction of IP-10 levels in serum at 20 nmol, iv measured at 3 hrs post dose by Luminex beads assay. In kind it is functional, organism-based. In outline:
as §4

T1 sequence (O00206 whole entry): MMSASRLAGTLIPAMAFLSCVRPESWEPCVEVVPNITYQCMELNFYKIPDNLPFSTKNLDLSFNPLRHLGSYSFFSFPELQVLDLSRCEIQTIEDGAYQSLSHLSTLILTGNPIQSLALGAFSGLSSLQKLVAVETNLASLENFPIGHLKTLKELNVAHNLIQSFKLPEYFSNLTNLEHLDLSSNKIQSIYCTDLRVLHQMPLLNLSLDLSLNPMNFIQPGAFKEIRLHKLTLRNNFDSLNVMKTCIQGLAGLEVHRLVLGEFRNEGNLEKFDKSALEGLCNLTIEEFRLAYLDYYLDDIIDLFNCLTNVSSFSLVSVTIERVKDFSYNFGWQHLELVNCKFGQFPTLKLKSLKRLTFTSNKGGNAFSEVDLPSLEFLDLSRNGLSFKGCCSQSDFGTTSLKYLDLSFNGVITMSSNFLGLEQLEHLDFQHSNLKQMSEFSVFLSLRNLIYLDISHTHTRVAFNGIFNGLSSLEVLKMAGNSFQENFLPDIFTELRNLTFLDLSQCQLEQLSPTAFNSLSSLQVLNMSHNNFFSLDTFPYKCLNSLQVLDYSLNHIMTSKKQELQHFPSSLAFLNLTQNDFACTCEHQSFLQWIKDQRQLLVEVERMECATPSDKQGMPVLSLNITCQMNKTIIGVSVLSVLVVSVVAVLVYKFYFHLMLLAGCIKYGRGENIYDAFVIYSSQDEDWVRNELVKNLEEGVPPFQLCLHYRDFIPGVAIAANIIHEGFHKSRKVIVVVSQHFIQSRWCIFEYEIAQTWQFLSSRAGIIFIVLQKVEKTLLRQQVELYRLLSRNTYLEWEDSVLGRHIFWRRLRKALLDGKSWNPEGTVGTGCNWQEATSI

For orientation: EC50 means the concentration giving half of the maximal effect. For the compound `Cn1c2ccc(-c3ccc4ccccc4c3)cc2c2nc(SCC(=O)NC3CCCCC3)n(-c3ccccc3)c(=O)c21`, the EC50 is 0.92 µM at Toll-like receptor 4 [1] and 2.01 µM on Toll-like receptor 4 [2]. For the same compound, the Activity is 1300% on Toll-like receptor 4 [3], 78% in data set [4], 137% in data set [6] and “Non-Toxic” in the data set on HepG2. Besides, the viability at 18 h, 5 µM in [5] was found to be 84%. Besides, the outcome (at Toll-like receptor 4 [7]; on Toll-like receptor 4 [8]; in data set [9]; in data set [10]) was Active.

Regarding `Cn1c2ccccc2c2nc(SCC(=O)NC3CCCCC3)n(-c3ccccc3)c(=O)c21`, the EC50 came out at 8.26 µM at Toll-like receptor 4 [1] and 3.17 µM on Toll-like receptor 4 [2]. In addition, the viability at 18 h, 5 µM in data set [5] is 97 to 106%. Also, the result (on Toll-like receptor 4 [7]; on Toll-like receptor 4 [8]; in data set [9]; in the data set on Mus musculus [11]; with Mus musculus [12]; in the data set on Mus musculus [13]) was Active. In addition, the result in [10] was Active. Also, in the data set on HepG2, the Activity result is recorded as “Non-Toxic”.

`Cn1c2ccc(-c3ccccc3)cc2c2nc(SCC(=O)NC3CCCCC3)n(-c3ccccc3)c(=O)c21`: the EC50 on Toll-like receptor 4 [1] was 0.43 µM; on Toll-like receptor 4 [2] it was 0.82 µM. In addition, the Activity is 1560% at Toll-like receptor 4 [3], 223% in data set [4], 123% in [6] and “Non-Toxic” in the data set on HepG2. For the same compound, the viability at 18 h, 5 µM in data set [5] came out at 93%. Further, the outcome (on Toll-like receptor 4 [7]; on Toll-like receptor 4 [8]; in data set [9]; with Mus musculus [11]; with Mus musculus [12]; with Mus musculus [13]) was Active. The result in data set [10] was Active.

Consider `O=C(CSc1nc2c3c([nH]c2c(=O)n1-c1ccccc1)CCCCC3)NC1CCCCC1`, for which the EC50 at Toll-like receptor 4 [1] was determined as 7.42 µM; on Toll-like receptor 4 [2] it was 2.83 µM. In addition, the Activity stood at 137% at Toll-like receptor 4 [3], 82% in data set [4] and 115% in [6]. Besides, in [5], the viability at 18 h, 5 µM was determined as 84%.

On to `Cn1c2ccc(Br)cc2c2nc(SCC(=O)NC3CCCCC3)n(-c3ccccc3)c(=O)c21`, for which the EC50 at Toll-like receptor 4 [1] came out at 3.58 µM; at Toll-like receptor 4 [2] it was 2.45 µM. The values for the Activity (at Toll-like receptor 4 [3]; in [4]; in [6]) were 159%, 103% and 120%, respectively. Also, the viability at 18 h, 5 µM in data set [5] is 63%.

On to `CCCCCCCC(=O)Nc1ccc2c(c1)c1nc(SCC(=O)NC3CCCCC3)n(-c3ccccc3)c(=O)c1n2C`, for which the EC50 on Toll-like receptor 4 [1] and on Toll-like receptor 4 [2] was more than 10 µM throughout. The Activity at Toll-like receptor 4 [3] was found to be 15%; in data set [4], 1%; in [6], 0%. The viability at 18 h, 5 µM in data set [5] came out at 35%.

Turning to `Cn1c2c(c3nc(SCC(=O)NC4CCCCC4)n(-c4ccccc4)c(=O)c31)CCCCC2`, the values for the EC50 at Toll-like receptor 4 [1] and on Toll-like receptor 4 [2] were more than 10 µM and 8.8 µM, respectively. For the same compound, the Activity on Toll-like receptor 4 [3] is 46%; in data set [4], 44%; in data set [6], 93%; in the data set with HepG2, “Non-Toxic”. The viability at 18 h, 5 µM in [5] turned out to be 95%. Further, the result (in data set [9]; in the data set with Mus musculus [11]; with Mus musculus [12]; in the data set on Mus musculus [13]; in data set [10]) was Active.

With `Cc1[nH]c2c(=O)n(-c3ccccc3)c(SCC(=O)NC3CCCCC3)nc2c1C`, the EC50 on Toll-like receptor 4 [1] and on Toll-like receptor 4 [2] was more than 10 µM in each case. For the same compound, the Activity at Toll-like receptor 4 [3] amounted to 18%; in [4], 28%; in data set [6], 78%. Besides, in data set [5], the viability at 18 h, 5 µM is 70%.

For `Cn1c2ccc(I)cc2c2nc(SCC(=O)NC3CCCCC3)n(-c3ccccc3)c(=O)c21`, the EC50 on Toll-like receptor 4 [1] came to 3.75 µM; on Toll-like receptor 4 [2], 2.51 µM. The Activity stood at 204% at Toll-like receptor 4 [3], 104% in data set [4] and 74% in data set [6]. Further, the viability at 18 h, 5 µM in [5] was determined as 75%.
